Data on 5 compounds can be found in ChEMBL document CHEMBL1129428 (J Med Chem, 1996).

Series [1] deals with Rattus norvegicus. The series is described as follows: Compound was tested for anticonvulsant activity after Oral Administration into Rats by using MES screen test after 0.25h,dose 12.5 mg/kg; No activity was demonstarted. Type of series: functional, organism-based. Set-up: dose 12.5 mg/kg. A digest of the protocol: (§1)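 Rats received the compound orally. […] Rats were tested in the MES screen at 0.25, 0.5, 1, 2 and 4 h. Each value is the number of rats protected out of 4. The test followed NINDS procedures.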

The subject of series [2] is Mus musculus. The experiment in a line: Compound was tested for anticonvulsant activity after intraperitoneal injection into mice by using scPTZ screen test after 2 hr. The following applies: ip. It is filed as functional. A digest of the protocol: (§2)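 Quantitative intraperitoneal mouse testing in the MES, scPTZ or rotorod neurotoxicity screens at the peak time given for each compound (0.25–2 h). ED50 or TD50 reported in mg/kg with 95% CI and slope (SE).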

For series [3], the species on record is Rattus norvegicus. The series is described as follows: Protection index = TD50/ED50 (MES). The following applies: in vivo. Type of series: ADME, organism-based.
Series [4] can be described thus: Protection index = TD50/ED50. It is filed as ADME. The following applies: read-out: PI.
Series [5] concerns Rattus norvegicus. The series is described as follows: Compound was tested for anticonvulsant activity after Oral Administration into Rats by using MES screen test after 4h,dose 12.5 mg/kg; number of rats out of four which were protected. It is filed as functional. A digest of the protocol: as §1
In series [6] the test system is Rattus norvegicus. The series is described as follows: Anticonvulsant activity after oral administration into rats. Type of series: functional. Also on record: concentration or dose not given beside the values.
Series [7] concerns Rattus norvegicus. The experiment in a line: Compound was tested for anticonvulsant activity after Oral Administration into Rats by using MES screen test after 1h,dose 12.5 mg/kg; number of rats out of four which were protected. Type of series: functional. A digest of the protocol:
as §1

Series [8] in a line: Compound was tested for toxicity after intraperitoneal injection into mice by using neurotoxicity screen test after 2 hr. It is filed as organism-based. To be noted: mouse, in vivo, ip. A digest of the protocol: as §2
Series [9] is described as follows: Compound was tested for toxicity after oral administration in rat by using neurotoxicity screen test after 4 hr. The following applies: in vivo. Type of series: organism-based. A digest of the protocol:
(§3)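 Rat neurotoxicity after oral dosing, observed at 0.25, 0.5, 1, 2, 4, 6, 8 and 24 h (8 h omitted for one compound).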

Series [10] has as its system Mus musculus. The experiment in a line: Compound was tested for anticonvulsant activity after intraperitoneal injection into mice by using MES screen test after 1 hr. The following applies: ip. Type of series: functional. A digest of the protocol:
as §2

Series [11] has as its system Mus musculus. The series is described as follows: Toxicity after intraperitoneal injection into mice by using toxicity screen test after 0.5 hr. It is filed as organism-based. To be noted: in vivo, ip. A digest of the protocol:
(§4)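 Mice injected intraperitoneally at 30, 100 and 300 mg/kg and examined 0.5 and 4 h afterwards. Each entry is the minimum dose giving activity (MES protection, scPTZ protection, or rotorod failure for neurotoxicity) in half or more of the mice. Activity is called absent if nothing occurs at 300 mg/kg.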

Series [12] concerns Mus musculus. The series is described as follows: Anticonvulsant activity after intraperitoneal injection into mice measured in a maximal electroshock scree (MES) screen. Type of series: functional.
The test system of series [13] is Rattus norvegicus. The series is described as follows: Compound was tested for anticonvulsant activity after Oral Administration into Rats by using MES screen test after 2h,dose 12.5 mg/kg; number of rats out of four which were protected. It is filed as functional. A digest of the protocol: as §1
Series [14] concerns Mus musculus. The series is described as follows: Anticonvulsant activity after intraperitoneal injection into mice by using MES screen test after 0.5 hr. It is filed as functional.
In series [15] the test system is Mus musculus. The experiment in a line: Anticonvulsant activity after intraperitoneal injection into mice by using scPTZ screen after 0.5 hr. It is filed as functional.
Series [16] has as its system Mus musculus. The experiment in a line: Compound was tested for toxicity after intraperitoneal injection into mice by using toxicity screen test after 4 hr. Type of series: organism-based. To be noted: in vivo, ip. A digest of the protocol: as §4
Series [17] deals with Rattus norvegicus. The series is described as follows: Compound was tested for anticonvulsant activity after Oral Administration into rat by using MES screen test after 2 hr. Type of series: functional. A digest of the protocol:
(§5)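 Rats dosed orally, typically at 50 mg/kg first, then mostly 12.5 mg/kg (some compounds at 30 mg/kg), and tested by maximal electroshock. Four rats per compound, scored at 0.25, 0.5, 1, 2 and 4 h as the number of rats protected out of 4.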

The subject of series [18] is Mus musculus. The series is described as follows: Compound was tested for anticonvulsant activity after intraperitoneal injection into mice by using scPTZ screen test after 1 hr. It is filed as functional. To be noted: ip. A digest of the protocol:
as §2

Series [19] in a line: Compound was tested for toxicity after intraperitoneal injection into mice by using neurotoxicity screen test after 0.5 hr. To be noted: mouse, in vivo, ip.
The nature of series [20]: Compound was tested for toxicity after oral administration in rat by using neurotoxicity screen test after 0.25-24 hr. The following applies: in vivo. Type of series: organism-based. A digest of the protocol:
as §3

A short description of series [21]: Compound was tested for toxicity after intraperitoneal injection into mice by using neurotoxicity screen test after 1 hr. It is filed as organism-based. To be noted: mouse, in vivo, ip. A digest of the protocol:
as §2

Series [22] has as its system Rattus norvegicus. The experiment in a line: Compound was tested for anticonvulsant activity after Oral Administration into Rats by using MES screen test after 0.5h,dose 12.50 mg/kg; number of rats out of four which were protected. The following applies: dose 12.5 mg/kg. Type of series: functional. A digest of the protocol: as §1
For series [23], the system named is Rattus norvegicus. The experiment in a line: Compound was tested for anticonvulsant activity after Oral Administration into rat by using MES screen test after 4 hr. Type of series: functional. A digest of the protocol:
as §5

For series [24], the system named is Rattus norvegicus. The series is described as follows: Compound was tested for anticonvulsant activity after Oral Administration into Rats by using MES screen test after 0.25h,dose 12.50 mg/kg; number of rats out of four which were protected. It is filed as functional. The following applies: dose 12.5 mg/kg. A digest of the protocol:
as §1

Series [25] concerns Rattus norvegicus. The series is described as follows: Compound was tested for anticonvulsant activity after Oral Administration into Rats by using MES screen test after 1h,dose 12.50 mg/kg; number of rats out of four which were protected. Type of series: functional. To be noted: dose 12.5 mg/kg. A digest of the protocol:
as §1

Series [26] concerns Mus musculus. The experiment in a line: Anticonvulsant activity after intraperitoneal injection into mice by using toxicity screen test after 0.5 hr. Type of series: organism-based. To be noted: in vivo, ip.
The nature of series [27]: Compound was tested for toxicity after oral administration in rat by using neurotoxicity screen test after 2 hr. It is filed as organism-based. The following applies: in vivo. A digest of the protocol: as §3
The subject of series [28] is Mus musculus. The experiment in a line: Compound was tested for anticonvulsant activity after intraperitoneal injection into mice by using MES screen test after 2 hr. It is filed as functional. The following applies: ip. A digest of the protocol:
as §2

Series [29] has as its system Rattus norvegicus. The experiment in a line: Compound was tested for anticonvulsant activity after Oral Administration into Rats by using MES screen test after 4h,dose 12.50 mg/kg; number of rats out of four which were protected. To be noted: dose 12.5 mg/kg. Type of series: functional. A digest of the protocol: as §1
The subject of series [30] is Rattus norvegicus. The series is described as follows: Compound was tested for anticonvulsant activity after Oral Administration into Rats by using MES screen test after 2h,dose 12.50 mg/kg; number of rats out of four which were protected. Type of series: functional. To be noted: dose 12.5 mg/kg. A digest of the protocol: as §1
Series [31] relates to Mus musculus. The series is described as follows: Compound was tested for anticonvulsant activity after intraperitoneal injection into mice by using MES screen test at 1 hr. It is filed as functional. The following applies: ip. A digest of the protocol: as §2
The subject of series [32] is Rattus norvegicus. The series is described as follows: Compound was tested for anticonvulsant activity after Oral Administration into Rats by using MES screen test after 0.5h,dose 12.5 mg/kg; No activity was demonstarted. Also on record: dose 12.5 mg/kg. Type of series: functional, organism-based. A digest of the protocol: as §1
Series [33] has as its system Mus musculus. The experiment in a line: Anticonvulsant activity after intraperitoneal injection into mice by using scPTZ screen test after 4 hr. It is filed as functional.
Series [34] in a line: Compound was tested for toxicity after intraperitoneal injection into mice by using neurotoxicity screen test after 4 hr. It is filed as organism-based. The following applies: mouse, in vivo, ip. A digest of the protocol: as §4
For series [35], the system named is Rattus norvegicus. The experiment in a line: Compound was tested for anticonvulsant activity after Oral Administration into rat by using MES screen test after 2 hr dose 12.5 mg/kg. Type of series: functional.

Where “and” joins values, the source holds several entries; their conditions need not be identical. Identical values can stand only once.

Consider `CC/C(=N/NC(N)=O)c1ccc(Oc2ccc(F)cc2)cc1`, for which the Activity entry was “No activity” in the series on Rattus norvegicus [1]; 4 in the series with Rattus norvegicus [5]; 2 with Rattus norvegicus [6]; 4 in the series with Rattus norvegicus [7]; 4 in the series with Rattus norvegicus [13]. For the same compound, the ED50 (usually the dose at which the effect has come halfway, by size or by number of responders) in the series on Mus musculus [2] amounted to 12.8 mg/kg; in the series on Mus musculus [10], 5.46 mg/kg; in the series with Rattus norvegicus [17], 4.25 mg/kg. The PI in the series filed under Rattus norvegicus [3] was 6.45 and 16.9. Moreover, in [4], the selectivity ratio stood at 2.75. Further, in series [8], the TD50 (in general, the 50% point of the dose-response relation for the toxic effect studied) at 2 h was found to be 35.3 mg/kg. Also, the TD50 at 4 h in series [9] is greater than 72 mg/kg. For the same compound, the Dose was determined as 300 mg/kg in the series with Mus musculus [11]; 30 mg/kg in the series on Mus musculus [12]; 30 mg/kg in the series on Mus musculus [14]; 100 mg/kg in the series on Mus musculus [15]; 100 mg/kg with Mus musculus [16].
Regarding `O=C1NC(=O)C(c2ccccc2)(c2ccccc2)N1` [PHENYTOIN], the ED50 in the series with Mus musculus [18] is greater than 50 mg/kg. In series [19], the TD50 at 0.5 h amounted to 41.2 mg/kg. Further, the Dose in the series with Mus musculus [11] worked out at 100 mg/kg; in the series with Mus musculus [12] it was 30 mg/kg; in the series with Mus musculus [14], 30 mg/kg; in the series on Mus musculus [16] it was 100 mg/kg. Moreover, in [20], the TD50 is greater than 500 mg/kg.
For the compound `NC(=O)N/N=C/c1ccc(Oc2ccc(Cl)cc2F)cc1`, in [21], the TD50 at 1 h was determined as 36.3 mg/kg. Further, the Activity in the series on Rattus norvegicus [22] was 4; in the series with Rattus norvegicus [24], 2; in the series with Rattus norvegicus [25], 4; in the series with Rattus norvegicus [29], 4; with Rattus norvegicus [30], 4. For the same compound, the ED50 was greater than 45 mg/kg in the series with Mus musculus [2], 1.13 mg/kg with Rattus norvegicus [23] and 3.31 mg/kg with Mus musculus [28]. In addition, the Dose in the series with Mus musculus [26] was found to be 100 mg/kg; with Mus musculus [12], 30 mg/kg; with Mus musculus [14], 30 mg/kg; with Mus musculus [16], 30 mg/kg. In [27], this compound had a TD50 at 2 h greater than 90 mg/kg.
As to `Cc1ccc(Sc2ccc(/C=N/NC(N)=O)cc2)cc1`, the Activity entry in the series on Rattus norvegicus [1] was “No activity”; with Rattus norvegicus [5], 4; with Rattus norvegicus [7], 4; in the series with Rattus norvegicus [32], “No activity”; in the series with Rattus norvegicus [13], 4. The results for the ED50 with Mus musculus [18], with Mus musculus [31] and in the series on Rattus norvegicus [17] were greater than 300 mg/kg, 9.46 mg/kg and 3.65 mg/kg, respectively. Also, the Dose is 300 mg/kg with Mus musculus [11]; 30 mg/kg in the series on Mus musculus [12]; 30 mg/kg in the series with Mus musculus [14]; 100 mg/kg in the series on Mus musculus [33]; 100 mg/kg in the series with Mus musculus [15]; 100 mg/kg in the series with Mus musculus [16]. Also, the TD50 in [20] is greater than 500 mg/kg. This compound yielded a TD50 at 4 h in [34] of 197 mg/kg.
With `NC(=O)N/N=C/c1ccc(Oc2cc(F)ccc2F)cc1`, the Activity entry in the series with Rattus norvegicus [1] was “No activity”; in the series with Rattus norvegicus [5] it was 1; in the series with Rattus norvegicus [6] it was 1; with Rattus norvegicus [7], 1. Moreover, in the series on Rattus norvegicus [35], the ED50 was determined as 11.4 mg/kg. Further, the Dose in the series on Mus musculus [11] is 300 mg/kg; in the series with Mus musculus [12], 300 mg/kg; with Mus musculus [14], 100 mg/kg; with Mus musculus [15], 100 mg/kg; with Mus musculus [16] it was 300 mg/kg.
